Experimental data from different studies.
Lines come from different studies, so protocols differ.
PARP11: Protein mono-ADP-ribosyltransferase PARP11 (PARP11, Homo sapiens, UniProt Q9NR21)
PIK3CA: Phosphatidylinositol 4,5-bisphosphate 3-kinase catalytic subunit alpha isoform (PIK3CA, Homo sapiens, UniProt P42336)
PDE9A: High affinity cGMP-specific 3',5'-cyclic phosphodiesterase 9A (PDE9A, Homo sapiens, UniProt O76083)
PIKFYVE: 1-phosphatidylinositol 3-phosphate 5-kinase (PIKFYVE, Homo sapiens, UniProt Q9Y2I7)
CELA1: Chymotrypsin-like elastase family member 1 (CELA1, Sus scrofa, UniProt P00772)
MAP2K1: Dual specificity mitogen-activated protein kinase kinase 1 (MAP2K1, Homo sapiens, UniProt Q02750)

NC(=O)c1ccc[n+]([C@@H]2O[C@H](COP(=O)([O-])OP(=O)(O)OC[C@H]3O[C@@H](n4cnc5c(N)ncnc54)[C@H](O)[C@@H]3O)[C@@H](O)[C@H]2O)c1
IC50 (PARP11; enzyme activity, inhibitor): 116000 nM

COc1ccc([N+](=O)[O-])cc1/C=C1\SC(=S)NC1=O
IC50 (PIK3CA; enzyme activity, inhibitor, radiometric): 28000 nM

CCNC(=O)[C@H](CCCNC(=N)CF)NC(=O)c1ccccc1
IC50 (Protein-arginine deiminase type-1 (PADI1, Homo sapiens, UniProt Q9ULC6); enzyme activity, inhibitor): 40000 nM

COc1ccc(CNc2c(CO)cnc3c(C4CC4)cc(C#N)cc23)cn1
IC50 (PDE9A; enzyme activity, inhibitor): > 10000 nM

COc1cccc(/C=C2\SC(=S)NC2=O)c1O
IC50 (PIK3CA; enzyme activity, inhibitor, radiometric): > 100000 nM

COc1cc(O)c(CC=C(C)C)c(O)c1C(=O)/C=C/c1ccc(O)cc1
IC50 (Cytochrome P450 1A1 (CYP1A1, Homo sapiens, UniProt P04798); enzyme activity, inhibitor, fluorescence; 15 min, pH 7.4): 280 nM

NC(=O)c1ccc(Oc2ccc(C(N)=O)cc2)cc1
IC50 (PARP11; enzyme activity, inhibitor): 930 nM

COC(C)(C)C#Cc1ccc2[nH]c3c(c2c1)-c1nc(N)ncc1CCC3
IC50 (PIKFYVE; enzyme activity, inhibitor, ADP detection): 6.2 nM

NCCCC[C@H](NC(=O)[C@@H]1CCCN1C(=O)[C@@H]1CSSC[C@H](N)C(=O)N[C@@H](Cc2ccc(O)cc2)C(=O)N[C@@H](Cc2ccccc2)C(=O)N[C@@H](CCC(N)=O)C(=O)N[C@@H](CC(N)=O)C(=O)N1)C(=O)NCC(N)=O
IC50 (Vasopressin V1a receptor (AVPR1A, Homo sapiens, UniProt P37288); ligand displacement, radioligand; cell membranes): 2.9 nM

COCC1CCCc2c1[nH]c(=O)c(C#N)c2-c1ccc(C)cc1 (stereo not shown)
IC50 (PDE9A; enzyme activity, inhibitor, radiometric): 400 nM

O=C(Nc1c[nH]nc1C(=O)NC1CCNCC1)c1cc(F)cc(F)c1
IC50 (Cyclin-dependent kinase 16 (CDK16, Homo sapiens, UniProt Q00536); target engagement in cells, BRET): 1900 nM

C/C=C1\NC(=O)[C@H](C)NC(=O)[C@@H](NC(=O)[C@@H](Cc2ccc(O)cc2)NC(=O)[C@@H](NC(=O)/C(C)=C/C)C(C)C)[C@@H](C)OC(=O)[C@H](Cc2ccccc2)NC(=O)[C@@H](CCC(=O)O)NC1=O
IC50 (CELA1; enzyme activity, inhibitor, absorbance): 6990 nM

CCCCN1/C(=C/C=C/c2sc3ccc(Br)cc3[n+]2CCCC)Sc2ccc(Br)cc21
IC50 (Protein arginine N-methyltransferase 8 (PRMT8, Homo sapiens, UniProt Q9NR22); enzyme activity, inhibitor, radiometric): 3530 nM

CN(C)CC#Cc1ccc2[nH]c3c(c2c1)-c1nc(N)ncc1CCC3
IC50 (MAP2K1; enzyme activity, inhibitor, radiometric): > 10000 nM

Cc1ccc(C(C)C)cc1NC(=O)COC(=O)c1cccc(O)c1
IC50 (CELA1; enzyme activity, inhibitor, absorbance): 41900 nM

O=C1NC(=S)S/C1=C\c1cc(O)ccc1[N+](=O)[O-]
IC50 (PIK3CA; enzyme activity, inhibitor, radiometric): 7200 nM

CC(C)(C)n1nc(-c2cnc3cc(OC4CC4)ccc3c2)c(C(N)=O)c1N
IC50 (MAP2K1; cell-free assay): 8230 nM

O=C1NC(=S)S/C1=C\c1ccc(C(=O)O)cc1
IC50 (PIK3CA; enzyme activity, inhibitor, radiometric): > 100000 nM

CSc1ccc(/C=C2/C(C)=C(CC(=O)O)c3cc(F)ccc32)cc1
IC50 (PDE9A; enzyme activity, inhibitor): > 100000 nM

O=[N+]([O-])c1ccc(N2CCN(S(=O)(=O)c3ccc(F)cc3)CC2)cc1NCc1cccnc1
IC50 (ATP-sensitive inward rectifier potassium channel 1 (Homo sapiens, UniProt P48048); ion flux, inhibitor): 1900 nM

O=C(NCc1ccc(N2CCOCC2)cc1)c1cnc2c(SSc3cccc4cc(C(=O)NCc5ccc(N6CCOCC6)cc5)cnc34)cccc2c1
IC50 (STAM-binding protein (STAMBP, Homo sapiens, UniProt O95630); enzyme activity, inhibitor, FRET): 900 nM

O=C(O)CCc1ccc(O)c(CN(CCN(CC(=O)O)Cc2cc(CCC(=O)NCCCCCC(=O)NCCCC[C@H](NC(=O)N[C@@H](CCC(=O)O)C(=O)O)C(=O)O)ccc2O)CC(=O)O)c1
IC50 (Glutamate carboxypeptidase 2 (FOLH1, Homo sapiens, UniProt Q04609); ligand displacement, radioligand): 24.3 nM

Nc1ncc(-c2nc(N3CCOCC3)nc(N3C[C@H]4CC[C@@H](C3)O4)n2)c(C(F)F)n1
IC50 (PIK3CA; ligand displacement, TR-FRET): 42.2 nM

COc1cccc(/C=C2\SC(=S)NC2=O)c1OCc1ccccc1
IC50 (PIK3CA; enzyme activity, inhibitor, radiometric): > 100000 nM

Cc1ccc(C(C)C)cc1NC(=O)COC(=O)/C=C/c1ccc(Cl)cc1
IC50 (CELA1; enzyme activity, inhibitor, absorbance): 35800 nM

Nc1ncc2c(n1)-c1c([nH]c3ccc(C#CCCO)cc13)CCC2
IC50 (PIKFYVE; target engagement in cells, BRET): 40 nM

CC1(C)CC(=O)c2cc(-c3nc(-c4ccc(Cl)cc4)cs3)c(=O)n(-c3ccccc3C(F)(F)F)c2C1
IC50 (Isocitrate dehydrogenase [NADP] cytoplasmic (IDH1, Homo sapiens, UniProt O75874, R132C); enzyme activity, inhibitor): 200 nM

CCC(C)(O)C#Cc1ccc2[nH]c3c(c2c1)-c1nc(N)ncc1CCC3 (stereo not shown)
IC50 (PIKFYVE; enzyme activity, inhibitor, ADP detection): 1.9 nM

Cc1ccc(C(C)C)cc1NC(=O)COC(=O)/C=C/c1ccccc1
IC50 (CELA1; enzyme activity, inhibitor, absorbance): 5010 nM

COc1ccc(/C=C2\SC(=S)NC2=O)c(OC)c1OC
IC50 (PIK3CA; enzyme activity, inhibitor, radiometric): 68000 nM

C=CC(=O)Nc1cc(Nc2nccc(Nc3cc(Cl)c(F)cc3C(C)(C)O)n2)c(OC)cc1N1CC[C@@H](N(C)C)C1
IC50 (Protein-tyrosine kinase 6 (PTK6, Homo sapiens, UniProt Q13882); enzyme activity, inhibitor; with preincubation): 529 nM

CCOc1ccc2c(-c3cc(C)nc(Nc4cc(OC)cc(C(F)(F)F)c4)n3)cnn2n1
IC50 (Dual specificity tyrosine-phosphorylation-regulated kinase 2 (DYRK2, Homo sapiens, UniProt Q92630); enzyme activity, inhibitor): > 10000 nM

COc1ccc(S(=O)(=O)ON=C2C=C(C)C(=O)C(C)=C2)cc1
IC50 (Histone acetyltransferase KAT6B (Homo sapiens, UniProt Q8WYB5); enzyme activity, inhibitor, radiometric): > 100000 nM

CN1CCN(c2ccc(Nc3ncc4cc(C#N)c(=O)n(C5CCCC5)c4n3)cc2)CC1
IC50 (Activin receptor type-1-like (ACVRL1, Homo sapiens, UniProt P37023); enzyme activity, inhibitor): 449 nM
